Source: PubChem BioAssay
HTRA1 inh – inhibitors of human serine peptidase HTRA1. recombinant HTRA1, FP-rhodamine activity-based probe, fluorescence polarization. inhibition, % at 5.96 µM. hit rate 0.5% among 340,000. AID 504803; in the data active = inhibition above about 36%;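 note: 0% = enzyme with DMSO and 100% = wells lacking enzyme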
Target sequence (Q92743 whole entry, looked up): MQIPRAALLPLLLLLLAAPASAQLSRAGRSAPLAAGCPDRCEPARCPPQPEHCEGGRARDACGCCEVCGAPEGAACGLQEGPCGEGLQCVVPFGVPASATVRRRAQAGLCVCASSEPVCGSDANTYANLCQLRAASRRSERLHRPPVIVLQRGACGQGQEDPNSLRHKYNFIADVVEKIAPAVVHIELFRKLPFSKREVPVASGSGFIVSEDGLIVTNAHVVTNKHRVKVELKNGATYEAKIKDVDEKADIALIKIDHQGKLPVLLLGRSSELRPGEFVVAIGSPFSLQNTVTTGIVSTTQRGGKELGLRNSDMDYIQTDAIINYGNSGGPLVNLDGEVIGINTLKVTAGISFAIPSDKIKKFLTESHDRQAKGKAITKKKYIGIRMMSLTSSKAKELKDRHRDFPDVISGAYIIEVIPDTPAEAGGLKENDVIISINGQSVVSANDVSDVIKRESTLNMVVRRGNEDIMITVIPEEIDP
ABHD4 inh – inhibitors of mouse ABHD4; inhibition, % at 8.92 µM; hit rate 0.54% among 370,000; Q8VD66; purified mABHD4, FP-Rh probe fluorescence polarization; AID 720543;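 active = inhibition exceeding the mean over every tested compound plus 3 SD, cut at about 30% in these data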;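 note: 0% = plate median of compound wells and 100% = S159A mutant with DMSO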
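Assay system: mABHD4 protein; medium: HEPES pH 7.0, NaCl, Pluronic buffer; dosing: 8.92 µM, single dose; schedule: 45 min + 60 min at 25 °C; signal: FP readout, ex 525 nm / em 598 nm; read-out: normalized percent inhibition of probe labeling; repeats: single replicate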
TCR CD3 inh – blocks the human TCR-CD3 interaction; TAMRA-labeled TCR probe fluorescence, biochemical; hit rate 0.37% among 360,000; inhibition, % at 9.4 µM; AID 651800; in the data active = inhibition above about 19%;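 note: recombinant mutant TCR 2C K166C tagged with TAMRA read by polarization; 0% = receptor in buffer alone and 100% = receptor with positive control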
SIAE inh – inhibitors of human sialic acid acetylesterase SIAE | Q9HAT2 | SIAE FP-Rh probe binding, fluorescence polarization | inhibition, % at 9.66 µM | hit rate 0.69% among 370,000 | AID 1053197;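 active = inhibition above a cutoff: mean of compounds within the control limits plus 3 SD of those, cut at about 17% in these data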;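 note: 0% = plate median of compound wells and 100% = probe without SIAE protein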
PRMT1 inh – blocks human protein arginine methyltransferase 1 | Q99873 | recombinant PRMT1, activity-based probe fluorescence polarization | inhibition, % at 2.79 µM | hit rate 1.3% among 370,000 | AID 652257;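 active = inhibition above about 21% made by adding two undisclosed values, limit read from the data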
SIAE confirm – human SIAE inhibition, confirmation; shares compounds with SIAE inh; hit rate 13% among 2,300; inhibition, % at 9.66 µM; SIAE FP-Rh activity-based probe, fluorescence polarization;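 active = mean inhibition of the replicates above the hit cutoff set in the primary screen, cut at about 17% in these data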;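 note: 0% = SIAE with DMSO and probe and 100% = probe without SIAE; inhibitors lower polarization as more probe stays unbound to SIAE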
The depositor's hits bear a star; nt = not tested or not shown; ! = not confirmed by another sample. Shown are actives, neighbours in structure and some others; about 2.5% of the full set was active somewhere.

SMILES	HTRA1 inh	ABHD4 inh	TCR CD3 inh	SIAE inh	PRMT1 inh	SIAE confirm
O=C(Cn1cnc2c(cnn2-c2ccccc2)c1=O)c1ccc(Cl)cc1	2	10	-5	39*	-2	0
COc1ccc2[nH]c(=O)cc(C(=O)O)c2c1	3	7	4	7	-1	nt
CC(C)(C)c1ccc(S(=O)(=O)N2CCCC2C(=O)N2CCN(c3ccccc3)CC2)cc1 (centres undefined)	nt	0	nt	0	2	nt
Cc1ccc(C2CCC3(CCC(=O)N3CCOC(=O)Nc3ccc(Br)cc3)CC2)cc1 (centres undefined)	nt	-1	nt	4	-1	nt
CC1(C)CC(=O)C2=C(C1)NC1=C(C(=O)c3ccccc31)C2c1cccnc1 (centres undefined)	10	16	-3	-3	-3	nt
Cc1nnsc1C(=O)N/N=C/c1ccccc1	-1	3	4	3	-1	nt
Cc1cccc(OCC(=O)O/N=C(\N)c2ccccn2)c1C	-8	-8	0	31*	0	-7
CC(C)C(OC(=O)CN1C(=O)COc2ccccc21)C(=O)NC1CCCCC1 (centres undefined)	-1	7	0	18*	0	-2
O=C(O)CCN1CC2([N+](=O)[O-])C=CC(=O)C([N+](=O)[O-])(C1)C2CC(=O)c1ccccc1 (centres undefined)	-2	27	-3	17*	11	3
NC(=O)c1nsc(C(=O)N(Cc2ccccc2Cl)C(C(=O)NCC2CCCO2)c2ccc(O)cc2)c1N (centres undefined)	-1	0	-1	20*	2	0
COCCCNC(=O)c1ccc2c3c(onc13)-c1ccccc1C2=O	6	nt	nt	nt	nt	nt
Cc1cc(C)n2nc(SCC(=O)c3cc(C)n(CC4CCCO4)c3C)nc2n1 (centres undefined)	-2	5	8	20*	1	0
Cc1c(-n2c(O)c(C3=c4ccccc4=NC3=O)sc2=O)c(=O)n(-c2ccccc2)n1C	-1	7	4	5	3	nt
CCCCN(CC)CCCNC(=O)c1cn(C)c(=O)c2c1c1ccccc1n2C	-1	-1	-4	19*	-1	-3
CCCC(=O)OC12CCCN(C1)/C(=C/c1ccccc1)C2 (centres undefined)	nt	5	nt	3	1	nt
O=S1(=O)C=CCN1Cc1cn(Cc2cccc(Cl)c2)nn1	nt	0	nt	-3	2	nt
NC(=O)c1nsc(C(=O)N(Cc2ccc(F)cc2)C(C(=O)NCC2CCCO2)c2ccc(O)cc2)c1N (centres undefined)	1	-1	-3	0	2	nt
CCCCNS(=O)(=O)/C=C/c1cc2c(cc1CNC(=O)OC(C)(C)C)OCO2	nt	-4	nt	2	0	nt
CCOc1ccc(CCNC(=O)CCCn2c(=O)c3cccn3c3cccnc32)cc1OCC	4	-15	-3	22*	7	-3
C/C(=N\NC(=O)c1ccccc1O)c1ccc(NC(=O)Cc2ccccc2)cc1	11	2	6	18*	1	0
NC(=S)Nc1cccc2cc3ccccc3cc12	27	25	-2	19*	6	7
COc1ccc(Nc2nc(N)c([N+](=O)[O-])c(NCc3ccccc3)n2)cc1	-1	-2	3	24*	-9	5
COc1ccc(NC(=O)CSc2nncn2C)cc1OC	3	-6	6	33*	0	0
C[C@@H]1COc2cc(Br)ccc2S(=O)(=O)N1Cc1cn(Cc2ccccc2)nn1	nt	1	nt	3	1	nt
Nc1ccc(N=Nc2ccccc2)cc1[N+](=O)[O-]	-3	12	-3	18*	1	3
SMILES	HTRA1 inh	ABHD4 inh	TCR CD3 inh	SIAE inh	PRMT1 inh	SIAE confirm
CC(NC(=O)c1ccccc1NC(=O)c1ccncc1)c1ccccc1 (centres undefined)	0	2	-7	2	3	nt
COC[C@@H]1CCCN1c1cccc2c1S(=O)(=O)N1CC[C@H](C1)O2	nt	-4	nt	6	2	nt
CCC[C@H]1[C@@H](OC(=O)NCc2ccccc2)CC[C@@]23CCCN2C(=O)CCC[C@@H]13	nt	7	nt	9	7	nt
Cc1ccc(C)c(NC(=S)NCc2ccc3c(c2)OCO3)c1	0	0	8	18*	-1	-2
COc1ccccc1NC(=O)C1=C(C)Nc2nc(-c3cccs3)nn2C1c1cccnc1 (centres undefined)	-9	-1	-4	18*	4	0
O=C(OCc1cn(Cc2cccc(F)c2F)nn1)N1CCOCC1	nt	1	nt	2	4	nt
COc1ccc(C(=O)Nc2c(N)nc(SCC(=O)Nc3ccc(NC(C)=O)cc3)[nH]c2=O)cc1OC	-2	-5	1	18*	1	-5
CCn1c2ccccc2c2cc(NC(=O)COC(=O)c3ccc(O)cc3)ccc21	-6	-5	6	17*	-2	-10
O=C(COC(=O)c1ccccc1SCC(=O)N1CCCC1)Nc1ccc(OC(F)F)cc1	2	-7	3	20*	19	1
CCC[C@H]1[C@@H](N(C)Cc2cccs2)CC[C@@]23CCCN2C(=O)CCC[C@@H]13	nt	-9	nt	-1	0	nt
Cn1c(=O)c2cc(S(=O)(=O)N3CCN(c4ccccc4Cl)CC3)ccc2n(C)c1=O	nt	4	nt	0	2	nt
Cc1cc(S(=O)(=O)NC(=O)[C@H]2O[C@@H](n3cnc4c(N)ncnc43)[C@H](O)[C@@H]2O)ccc1Br	nt	10	-1	47*	2	51*
CC(=NCc1cccc(Cl)c1)c1nc(-c2ccco2)oc1O	-5	1	-5	21*	-1	1
C[C@H]1COc2cc(N3CCCC3)ccc2S(=O)(=O)N1C	nt	7	nt	7	0	nt
O=C(NNC(=O)c1cccc2ccccc12)c1ccc(-c2ccccc2)cc1	5	4	0	1	-1	nt
Cc1ccc(NC2=C(Cl)C(=O)OC2NC(=O)c2ccccc2)cc1 (centres undefined)	-6	2	1	-4	-1	nt
COc1cccc(C(=O)/C=C/Nc2cc(C)ccc2O)c1	5	7	2	23*	0	-4
CN1C(=O)c2cc(NC(=O)Cc3cccs3)ccc2OC[C@@H]2O[C@@H](CC(=O)N[C@H]3CCN(Cc4ccccc4)C3)CC[C@@H]21	nt	7	nt	2	0	nt
COc1cccc(CN2CCc3[nH]c(=S)[nH]c(=O)c3C2)c1	-4	7	1	22*	0	-1
CC1Cc2nc(SCC(=O)NCc3ccccc3)n(Cc3ccccc3)c(=O)c2S1 (centres undefined)	-4	5	2	17*	0	2
Cc1c(C(=O)Nc2ccc(F)cc2)cn2c(nc3ccccc32)c1C#N	5	2	2	-6	-3	nt
CC(C)(C)c1ccc(C(=O)NCC(=O)N2CCCCCC2)cc1	-6	5	1	21*	0	-2
O=C(Nc1cccc(S(=O)(=O)Nc2ccccc2F)c1)c1ccco1	-4	-3	-7	-2	7	nt
